# Source: PubChem BioAssay
# CHT inh: inhibitors of human choline transporter CHT; Q9GZV3; CHT-expressing cells, membrane potential dye, choline response; hits give low values; B-score at 10 µM; 310,000 compounds, 0.86% hits;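 active = B-score over 3 SD under the library average, and starting fluorescence ratio not unusually high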;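 also: choline stimulus applied at its EC90 after an EC20 pre-addition; B-score computed on integrated fluorescence ratio after choline addition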
# COUP-TFII inh: NR2F2 (human) inhibition, primary screen; HEK293T NGFI-A luciferase reporter, luminescence; 370,000 compounds, 0.7% hits; P24468; inhibition, % at 8.6 µM;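 active = inhibition above a per-plate cutoff, mean inhibition of test wells between control levels plus 3 SD, cut at about 38% in these data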;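 also: cells cotransfected with COUP-TFII expression vector driving the NGFI-A reporter; 0% = median of COUP-TF2 test wells and 100% = reporter-only cells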
# Target sequence (P24468 whole entry, looked up): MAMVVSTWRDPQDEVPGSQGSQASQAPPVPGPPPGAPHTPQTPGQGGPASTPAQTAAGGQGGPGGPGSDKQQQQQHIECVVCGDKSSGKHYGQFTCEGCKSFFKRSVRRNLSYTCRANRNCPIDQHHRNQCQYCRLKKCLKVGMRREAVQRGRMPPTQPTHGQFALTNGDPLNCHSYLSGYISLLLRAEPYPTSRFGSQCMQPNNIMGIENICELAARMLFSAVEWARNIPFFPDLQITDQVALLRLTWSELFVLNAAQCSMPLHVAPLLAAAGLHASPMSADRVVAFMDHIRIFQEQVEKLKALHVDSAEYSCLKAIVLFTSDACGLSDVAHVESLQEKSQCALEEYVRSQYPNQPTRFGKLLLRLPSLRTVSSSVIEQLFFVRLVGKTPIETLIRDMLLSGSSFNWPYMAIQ
# NR2E3 ag-1: human photoreceptor-specific nuclear receptor agonism. inhibition of corepressor binding, % at 3.98 µM. 360,000 compounds, 0.35% hits. Q9Y5X4. AID 602229. CHO-S Gal4-NCOR/VP16-NR2E3 two-hybrid, luciferase;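 active = inhibition above the mean of all tested compounds plus 3 SD, cut at about 70% in these data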;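 also: 0% = DMSO with NR2E3 transfected cells and 100% = cells lacking NR2E3 construct; higher means lower luciferase signal from less NR2E3 corepressor binding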
# NR2E3 ag-2: NR2E3 (human) agonism | inhibition of corepressor binding, % at 4.78 µM | GST-NR2E3/biotin-RetCOR TR-FRET, 1536-well | 320,000 compounds, 0.12% hits | AID 2300 | Q9Y5X4;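 active = percent inhibition above the cutoff of mean plus 3 SD of all tested compounds, set per screening campaign, cut at about 20% in these data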;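 also: 0% = DMSO wells and 100% = biotin wells as full block of FRET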
#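 Material – GST-tagged NR2E3 plus biotinylated RetCOR corepressor · Quantity – NR2E3 fusion 1.35 nM · Times – 5 h incubation at 4 °C · Medium – pH 7.5 Tris-based buffer · Technique – TR-FRET, Eu(K)-anti-GST donor, streptavidin-D2 acceptor, ex 340, em 617/671 nm · Benchmarks – high control biotin, low control 0.6% DMSO · Format – 1536-well plates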
# GalR3 antagonist: antagonists of human GalR3; HEK293 GalR3-CNG cAMP membrane potential fluorescence; galR3 body fused to GalR1 C-terminus; inhibition, % at 3 µM; 360,000 compounds, 0.44% hits;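 active = inhibition above the screen-wide average plus 3 SD, cut at about 13% in these data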;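 also: forskolin and galanin both at EC90 stimulate the cells; cAMP rise reported by CNG channel membrane potential dye signal; 0% = forskolin plus galanin with DMSO and 100% = forskolin alone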
# Target sequence (O60755 1-299 limits assumed): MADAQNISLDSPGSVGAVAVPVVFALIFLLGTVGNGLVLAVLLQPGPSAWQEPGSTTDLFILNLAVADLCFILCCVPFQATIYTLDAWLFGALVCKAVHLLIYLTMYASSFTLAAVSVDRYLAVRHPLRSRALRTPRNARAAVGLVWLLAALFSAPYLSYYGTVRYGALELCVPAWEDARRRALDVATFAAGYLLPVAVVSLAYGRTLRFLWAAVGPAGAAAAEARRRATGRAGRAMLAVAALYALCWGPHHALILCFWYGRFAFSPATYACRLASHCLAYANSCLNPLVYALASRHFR
# CHT PAM: allosterically activates the human high affinity choline transporter; CHT-expressing cells, membrane potential dye, choline EC20; hits give high values; LV-AA mutant CHT in HEK293 cells; B-score at 10 µM; Q9GZV3; AID 488977; 310,000 compounds, 0.49% hits;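 active = initial fluorescence not abnormally high and integrated response B-score, plate-corrected, over 3 SD above library mean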
# CHT inh conf: human CHT inhibition, confirmatory screen | shares compounds with CHT inh | CHT-expressing cells, choline membrane potential dye; LV-to-AA substituted CHT, HEK293 cells | CHT activity remaining % of control (hits give low values), % at 10 µM | 2,400 compounds, 70% hits | AID 493221;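 active = choline transporter activity left, mean of duplicates at 10 µM, below buffer-only control mean minus 3 SD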;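 also: depolarization triggered by choline at its EC90 following an EC20 pre-addition; 0% = hemicholinium-3 full block and 100% = buffer-only control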
# HEK293 MPD ctr: activity in parental HEK293 cells lacking CHT. shares compounds with CHT inh. membrane potential dye, choline response; active = decrease or increase beyond buffer ±3SD. membrane potential ratio readout (active if shifted either direction beyond buffer ±3SD; no single direction) at 10 µM. 2,400 compounds, 4% hits. AID 493222;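 also: parental cells lack the transporter so any hit is non-specific; ratio is peak minus trough fluorescence over baseline after EC90 choline challenge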
# The depositor's hits bear a star; i = inactive; / = no result given. A selection: hits, their analogues and other compounds. The true share with any hit is near 2.3%.
SMILES,CHT inh,COUP-TFII inh,NR2E3 ag-1,NR2E3 ag-2,GalR3 antagonist,CHT PAM,CHT inh conf,HEK293 MPD ctr
CCCc1cc(O)c2c(C)cc(=O)oc2c1,-7.56*,-5.5,-19.9,6.9,0.7,i,48.0%*,i
O=C(CCc1ccc(S(=O)(=O)N2CCOCC2)cc1)N1CCc2ccccc2C1,-5.76*,12.8,-12.4,0.0,-5.0,i,66.0%*,i
O=C(NC1CCCC1)c1ccc(COc2ccccc2)o1,/,-16.7,/,/,/,/,/,/
COc1ccc2c(C(c3ccccc3O)C3CCCN3S(=O)(=O)c3ccc(C)cc3)cn(C)c2c1 (stereo not given),/,24.3,/,/,/,/,/,/
Nn1c(SCC(=O)NC2CCCCC2)nnc1-c1cc(-c2ccc(Cl)cc2)n[nH]1,/,0.3,/,/,/,/,/,/
CC12CCC(C(=O)NNc3ccc([N+](=O)[O-])cc3)(OC1=O)C2(C)C (stereo not given),-10.1*,1.7,-16.9,1.4,-5.1,i,i,i
COc1ccc(OC)c(NC(=O)c2ccccc2N(Cc2ccccc2)C(=O)C(C)Cl)c1 (stereo not given),/,-11.3,/,/,/,/,/,/
COC(=O)CNC(=O)[C@H](Cc1ccccc1)NC1(C(=O)NCCc2c[nH]c3ccccc23)CCCCC1,/,35.4,/,/,/,/,/,/
Cc1ccccc1CN1CCCCC(NC(=O)Cc2cccs2)C1=O (stereo not given),/,9.2,/,/,/,/,/,/
CCOC(=O)C1CCN(S(=O)(=O)c2cc(Br)cc3c2N(C(=O)C2CC2)CC3)CC1,i,-5.2,16.0,1.5,-5.3,i,/,/
CSc1ccc(S(=O)(=O)N2CCC(C(=O)N3CCc4ccccc4C3)CC2)cc1,-13.6*,6.9,-24.7,2.6,-9.6,i,58.8%*,i
CCOc1ccc(Br)cc1S(=O)(=O)N1CCCC1,-5.07*,6.4,-4.5,-1.5,-8.4,i,66.8%*,i
O=C(Nc1cccc(C(F)(F)F)c1)C1CCN(S(=O)(=O)c2cccnc2)CC1,-5.37*,-6.5,6.4,0.4,-7.1,i,55.2%*,i
O=C(NCC(c1ccco1)N1CCCCC1)c1cccc(NS(=O)(=O)c2ccc(Br)cc2)c1 (stereo not given),-11.1*,22.6,-2.8,-0.6,-4.0,i,36.5%*,i
COc1ccccc1N=NC1=C(O)CC(C)(C)CC1=O,-5.51*,20.6,-3.7,-2.4,1.6,i,i,i
CCCCCn1c(=O)[nH]c2cc(C(=O)NCCN3CCC(C)CC3)ccc2c1=O,-6.13*,/,4.4,5.5,/,i,i,i
CN1/C(=C\C=Nc2cc(S(=O)(=O)N3CCOCC3)ccc2N2CCOCC2)C(C)(C)c2ccccc21,i,6.5,-17.8,0.7,-6.5,i,20.9%*,i
COc1cccc(N2CCN(CC(=O)N(C)Cc3ccccc3Cl)CC2)c1,/,-4.9,/,/,/,/,/,/
CCn1c2c(c(=N)c3c1CCC3)CCC2,i,11.8,-16.2,3.1,-1.9,i,/,/
COc1ccccc1C(CNC(=O)c1ccc(NS(=O)(=O)c2ccc(F)c(C)c2)cc1)N1CCCC1 (stereo not given),i,22.3,-6.1,-1.4,6.7,i,/,/
COCCNc1c(-c2ccc(OC)cc2)nc2ccc(Cl)cn12,-9.61*,-19.4,4.2,-0.2,0.7,i,i,i
COc1ccc(OC)c(Nc2nc(N)c([N+](=O)[O-])c(NCc3ccccc3)n2)c1,-5*,7.0,-10.9,-0.2,-2.7,i,i,i
O=CC1=C(c2ccccc2)Oc2ccccc2O1,i,-6.8,5.2,3.6,-8.6,i,i,i
C=CCN(CC=C)S(=O)(=O)c1ccc2nc(NC(=O)C3CCCO3)sc2c1 (stereo not given),-5.01*,11.8,15.6,-0.2,1.4,i,58.2%*,i
COc1ccc(NC(=O)CSc2nccn2Cc2ccccc2)cc1,-5.26*,-20.5,-15.6,4.1,-0.3,i,56.2%*,i
SMILES,CHT inh,COUP-TFII inh,NR2E3 ag-1,NR2E3 ag-2,GalR3 antagonist,CHT PAM,CHT inh conf,HEK293 MPD ctr
CC(=O)c1sc(Nc2nc3ccc(F)cc3s2)nc1C,i,-43.3,-47.0,5.2,-2.5,i,/,/
CNC(=O)c1cc(S(=O)(=O)NCc2ccncc2)ccc1OC,i,13.2,-14.2,-0.2,-4.4,i,/,/
CCCCn1c(SCn2nnc3ccccc3c2=O)nc2cc(S(N)(=O)=O)ccc21,-6.24*,17.0,-5.7,-2.0,-4.1,i,48.8%*,i
COc1ccccc1C(CNC(=O)c1cccc(NS(=O)(=O)c2ccc(C)c(F)c2)c1)N1CCCC1 (stereo not given),-5.55*,12.9,11.1,-1.4,-0.9,i,14.8%*,i
Cc1cccc(-c2cccc3c4c([nH]c23)[C@@H]2C[C@H](N(C)C(=O)Nc3ccccc3C)[C@H]([C@H](C)O)CN2CC4)c1,/,-5.4,/,/,/,/,/,/
O=C(Nc1ccc(F)cc1F)c1ccc2nc(N3CCOCC3)sc2c1,-10.5*,-44.3,-146.4,-0.3,2.8,i,i,i
COc1cccc(CN[C@@H]2CC[C@@]34CCCN3C(=O)CCC[C@H]4C2)c1,/,-9.4,/,/,/,/,/,/
NC1=C(Cl)C(=O)c2ccccc2C1=O,/,-19.3,1.0,/,-4.9,/,/,/
CC1CCCC(C)N1CCCNC(=O)c1nn(C)c2c1CSc1ccccc1-2 (stereo not given),-11.2*,-3.2,-32.3,2.5,-11.8,i,2.4%*,i
CCOc1cc2[nH]c(=S)n(C3CCN(Cc4ccccc4)CC3)c(=O)c2cc1OCC,-5.76*,-1.2,-11.8,1.9,-8.3,i,i,i
COc1ccc(C2C(C(=O)Nc3cc(OC)c(OC)c(OC)c3)CCC(=O)N2c2ccc(OC)cc2)cc1 (stereo not given),/,14.3,/,/,/,/,/,/
COc1ccc(C(=O)OCCCN(C)C2CN(Cc3cn(Cc4ccccc4Cl)nn3)S(=O)(=O)C2)cc1OC (stereo not given),/,12.6,/,/,/,/,/,/
COc1ccc(CN2CCN(C(C)C)C(CCO)C2)cc1Cn1cccn1 (stereo not given),-11.9*,-4.4,11.6,-0.5,-4.9,i,6.3%*,i
CCn1cc(C(=O)NCCCN2CC(C)CC(C)C2)c(=O)c2cc(S(=O)(=O)N(C)C3CCCCC3)ccc21 (stereo not given),-4.98*,18.4,-3.7,-1.8,-1.1,i,44.8%*,2.94*
Cn1c(=O)[nH]c2nnc(-c3ccc(Cl)c(Cl)c3)nc2c1=O,-4.98*,-22.7,-106.0,-2.1,-1.6,i,34.4%*,i
O=S1(=O)c2c(NCc3ccco3)cccc2Oc2ccccc2CN1Cc1cn(Cc2cccc(F)c2)nn1,/,7.6,/,/,/,/,/,/
N=C1C(c2ccccc2)=C(O)CN1c1cccc(O)c1,-6.57*,-12.8,-17.2,6.5,-3.4,i,i,i
